What was measured:
Format in all cases: functional
Aedes aegypti [1] = assay: Insecticidal activity against Aedes aegypti second instar larvae assessed as mortality at 0.2 mM after 24 hrs by microscopic analysis relative to control
Summary of the method: (§1)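 Second instar larvae of Ae. aegypti and An. stephensi were exposed to compounds added directly to the culture media, with DMSO as the vehicle control. Larval mortality was scored 24 h later and reported as mean with SEM, with statistical testing against control.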

Aedes aegypti [2] = assay: Insecticidal activity against Aedes aegypti assessed as ovarian follicle size at 0.7 mM administered 1 hr post human blood-meal measured after 47 hrs (reference value: 482.6+/-4.8 um)
Anopheles stephensi [3] = assay: Insecticidal activity against Anopheles stephensi second instar larvae assessed as mortality at 0.2 mM after 24 hrs by microscopic analysis relative to control; summary of the method: as §1
[4] = Selectivity ratio of mortality against Anopheles stephensi second instar larvae to mortality against Aedes aegypti second instar larvae
Aedes aegypti [5] = assay: Insecticidal activity against Aedes aegypti second instar larvae assessed as mortality after 24 hrs by microscopic analysis relative to control; summary of the method: as §1
Anopheles stephensi [6] = assay: Insecticidal activity against Anopheles stephensi second instar larvae assessed as mortality after 24 hrs by microscopic analysis relative to control; summary of the method: as §1

Fc1cc(F)c2c(c1)[C@H]1C=CC[C@H]1[C@@H](c1cccnc1)N2
Activity (Aedes aegypti [1]): 4.7% | Activity (Aedes aegypti [2]): 408.2 um | Activity (Anopheles stephensi [3]): 0%

Fc1cc(F)c2c(c1)[C@@H]1C=CC[C@@H]1[C@H](c1cccnc1)N2
Activity (Aedes aegypti [1]): 18.1% | Ratio [4]: 5 | Activity (Aedes aegypti [2]): 270 um | Activity (Anopheles stephensi [3]): 83.4%

Fc1cc(F)c2c(c1)[C@H]1C=CC[C@H]1[C@H](c1cccnc1)N2
Activity (Aedes aegypti [1]): 1.5% | Activity (Aedes aegypti [2]): 433.6 um | Activity (Anopheles stephensi [3]): 0%

Fc1cc(F)c2c(c1)[C@@H]1C=CC[C@@H]1[C@@H](c1cccnc1)N2
Activity (Aedes aegypti [1]): 12.3% | Ratio [4]: 5 | Activity (Aedes aegypti [2]): 407.7 um | Activity (Anopheles stephensi [3]): 57.5%

Fc1cc(F)c2c(c1)[C@@H]1C=CC[C@@H]1[C@H](c1ccccc1)N2
Activity (Aedes aegypti [1]): 0% | Activity (Aedes aegypti [2]): 235.1 um | Activity (Anopheles stephensi [3]): 0%

Fc1cc(F)c2c(c1)[C@@H]1C=CC[C@@H]1C(c1cccnc1)N2 (mixture of isomers)
Activity (Aedes aegypti [2]): 291.8 um

Fc1cc(C(F)(F)F)cc2c1NC(c1cccnc1)[C@H]1CC=C[C@@H]21 (mixture of isomers)
Activity (Aedes aegypti [1]): 5.3% | Activity (Aedes aegypti [2]): 315 um | Activity (Anopheles stephensi [3]): 0%

CN1c2c(F)cc(F)cc2[C@@H]2C=CC[C@@H]2[C@@H]1c1cccnc1 (racemic)
Activity (Aedes aegypti [1]): 96.2% | LC50 (Aedes aegypti [5]): 100 µM | LC50 (Anopheles stephensi [6]): 100 µM | Activity (Aedes aegypti [2]): 416.3 um | Activity (Anopheles stephensi [3]): 100%

Fc1ccc2c(c1)[C@@H]1C=CC[C@@H]1[C@H](c1cccnc1)N2 (racemic)
Activity (Aedes aegypti [1]): 0% | Activity (Aedes aegypti [2]): 343.8 um | Activity (Anopheles stephensi [3]): 0%

CC(=O)N1c2c(F)cc(F)cc2[C@@H]2C=CC[C@@H]2[C@@H]1c1cccnc1 (racemic)
Activity (Aedes aegypti [1]): 1.7% | Activity (Aedes aegypti [2]): 442.7 um | Activity (Anopheles stephensi [3]): 0%

Fc1cccc2c1N[C@@H](c1cccnc1)[C@H]1CC=C[C@@H]21 (racemic)
Activity (Aedes aegypti [1]): 91.4% | LC50 (Aedes aegypti [5]): 200 µM | LC50 (Anopheles stephensi [6]): 200 µM | Activity (Aedes aegypti [2]): 312.1 um | Activity (Anopheles stephensi [3]): 100%

Fc1cc(F)c2c(c1)[C@@H]1C=CC[C@@H]1[C@H](c1cncs1)N2 (racemic)
Activity (Aedes aegypti [1]): 0% | Ratio [4]: 5 | Activity (Aedes aegypti [2]): 330.8 um | Activity (Anopheles stephensi [3]): 37.6%

CC(C)(C)[C@@H]1Nc2c(F)cc(F)cc2[C@@H]2C=CC[C@H]12 (racemic)
Activity (Aedes aegypti [1]): 15.4% | Ratio [4]: 5 | Activity (Aedes aegypti [2]): 326.2 um | Activity (Anopheles stephensi [3]): 86.4%

Fc1cc(F)c2c(c1)[C@@H]1C=CC[C@@H]1[C@H](c1ccccn1)N2 (racemic)
Activity (Aedes aegypti [1]): 100% | LC50 (Aedes aegypti [5]): 100 µM | LC50 (Anopheles stephensi [6]): 100 µM | Activity (Aedes aegypti [2]): 287.5 um | Activity (Anopheles stephensi [3]): 100%

N#Cc1ccc([C@@H]2Nc3c(F)cc(F)cc3[C@@H]3C=CC[C@@H]32)cc1 (racemic)
Activity (Aedes aegypti [1]): 0% | Activity (Aedes aegypti [2]): 309.5 um | Activity (Anopheles stephensi [3]): 0%

CC(=O)NCc1ccc([C@@H]2Nc3c(F)cc(F)cc3[C@@H]3C=CC[C@@H]32)cc1 (racemic)
Activity (Aedes aegypti [1]): 0% | Activity (Aedes aegypti [2]): 375.4 um | Activity (Anopheles stephensi [3]): 0%

NCc1ccc([C@@H]2Nc3c(F)cc(F)cc3[C@@H]3C=CC[C@@H]32)cc1 (racemic)
Activity (Aedes aegypti [1]): 91.7% | LC50 (Aedes aegypti [5]): 200 µM | LC50 (Anopheles stephensi [6]): 100 µM | Activity (Aedes aegypti [2]): 301.5 um | Activity (Anopheles stephensi [3]): 81.7%

Fc1cc(F)c2c(c1)[C@@H]1C=CC[C@@H]1[C@H](c1ccc(C(F)(F)F)cc1)N2 (racemic)
Activity (Aedes aegypti [1]): 5.9% | Activity (Aedes aegypti [2]): 230.4 um | Activity (Anopheles stephensi [3]): 0%

CN1CCC(NCc2ccc([C@@H]3Nc4c(F)cc(F)cc4[C@@H]4C=CC[C@@H]43)cc2)CC1 (racemic)
Activity (Aedes aegypti [1]): 100% | LC50 (Aedes aegypti [5]): 50 µM | LC50 (Anopheles stephensi [6]): 50 µM | Activity (Aedes aegypti [2]): 275.3 um | Activity (Anopheles stephensi [3]): 100%

CCCCCCCNCc1ccc([C@@H]2Nc3c(F)cc(F)cc3[C@@H]3C=CC[C@@H]32)cc1 (racemic)
Activity (Aedes aegypti [1]): 0% | Activity (Aedes aegypti [2]): 243.4 um | Activity (Anopheles stephensi [3]): 0%

Fc1cc(F)c2c(c1)[C@@H]1C=CC[C@@H]1[C@H](c1ccc(CNCc3ccc4ccccc4c3)cc1)N2 (racemic)
Activity (Aedes aegypti [1]): 0% | Activity (Aedes aegypti [2]): 255.9 um | Activity (Anopheles stephensi [3]): 0%

Fc1cc(F)c2c(c1)[C@@H]1C=CC[C@@H]1[C@H](c1ccc(CNCc3ccc(C(F)(F)F)cc3)cc1)N2 (racemic)
Activity (Aedes aegypti [1]): 0% | Activity (Aedes aegypti [2]): 297.5 um | Activity (Anopheles stephensi [3]): 0%

Reference: ChEMBL document CHEMBL2062360, “Distinct biological effects of golgicide a derivatives on larval and adult mosquitoes” (2012)
